ChEMBL document CHEMBL4190373, “Tumor Targeting with Novel Pyridyl 6-Substituted Pyrrolo[2,3- d]Pyrimidine Antifolates via Cellular Uptake by Folate Receptor α and the Proton-Coupled Folate Transporter and Inhibition of De Novo Purine Nucleotide Biosynthesis” (J Med Chem, 2018)
Calls of active or inactive are those of the source. The calls are words filed in the database; no cut-off is given here.

Columns and labels:
[1] = Growth inhibition of Chinese hamster R2(VC) cells after 96 hrs celltiter-blue assay; conditions: Cricetulus griseus
Outline: (§1)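 CHO sublines expressing human PCFT (R2/PCFT4) or RFC (PC43-10), transporter-null R2, and empty-vector R2(VC). Continuous drug up to 1000 nM, up to 96 h, CellTiter-Blue fluorescence.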

KB [2] = experiment: Antiproliferative activity against human KB cells expressing human RFC/FR-alpha/PCFT assessed as reduction in cell viability measured after 96 hrs by Cell-Titer Blue assay; assay type: functional, cell-based
KB [3] = experiment: Antiproliferative activity against human KB cells expressing human RFC/FR-alpha/PCFT assessed as reduction in cell viability measured after 96 hrs in presence of folic acid by Cell-Titer Blue assay; assay type: functional, cell-based
[4] = Cytotoxicity in RFC-null Chinese hamster R2 cells assessed as reduction in cell viability measured after 96 hrs by Cell-Titer Blue assay; assay type: cell-based; conditions: Cricetulus griseus, R2, 96 h; outline: as §1
KB [5] = experiment: Antiproliferative activity against human KB cells expressing human RFC/FR-alpha/PCFT assessed as reduction in cell viability up to 1000 nM measured after 96 hrs in presence of AICA by Cell-Titer Blue assay; assay type: functional, cell-based
[6] = target: Folate receptor beta (Homo sapiens) (UniProt P14207); experiment: Displacement of [3H]folic acid from human FR-beta receptor expressed in Chinese hamster D4 cells measured after 15 mins; assay type: cell-based
Folate receptor beta (Homo sapiens), sequence (P14207 17-230 limits assumed): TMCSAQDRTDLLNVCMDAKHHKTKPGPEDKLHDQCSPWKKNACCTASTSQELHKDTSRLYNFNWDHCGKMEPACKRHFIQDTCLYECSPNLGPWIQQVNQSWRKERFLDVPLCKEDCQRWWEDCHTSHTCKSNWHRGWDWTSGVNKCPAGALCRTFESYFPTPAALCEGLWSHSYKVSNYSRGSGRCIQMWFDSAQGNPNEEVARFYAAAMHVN

[7] = target: T1, Trifunctional purine biosynthetic protein adenosine-3 (Homo sapiens, UniProt P22102); experiment: Inhibition of GARFTase in human KB cells assessed as decrease in [14C]formyl GAR accumulation preincubated for 30 mins followed by [14C]glycine addition measured after 15 hrs in presence of azaserine by ion-exchange chromatographic assay; assay type: cell-based
T1 sequence (P22102 whole entry): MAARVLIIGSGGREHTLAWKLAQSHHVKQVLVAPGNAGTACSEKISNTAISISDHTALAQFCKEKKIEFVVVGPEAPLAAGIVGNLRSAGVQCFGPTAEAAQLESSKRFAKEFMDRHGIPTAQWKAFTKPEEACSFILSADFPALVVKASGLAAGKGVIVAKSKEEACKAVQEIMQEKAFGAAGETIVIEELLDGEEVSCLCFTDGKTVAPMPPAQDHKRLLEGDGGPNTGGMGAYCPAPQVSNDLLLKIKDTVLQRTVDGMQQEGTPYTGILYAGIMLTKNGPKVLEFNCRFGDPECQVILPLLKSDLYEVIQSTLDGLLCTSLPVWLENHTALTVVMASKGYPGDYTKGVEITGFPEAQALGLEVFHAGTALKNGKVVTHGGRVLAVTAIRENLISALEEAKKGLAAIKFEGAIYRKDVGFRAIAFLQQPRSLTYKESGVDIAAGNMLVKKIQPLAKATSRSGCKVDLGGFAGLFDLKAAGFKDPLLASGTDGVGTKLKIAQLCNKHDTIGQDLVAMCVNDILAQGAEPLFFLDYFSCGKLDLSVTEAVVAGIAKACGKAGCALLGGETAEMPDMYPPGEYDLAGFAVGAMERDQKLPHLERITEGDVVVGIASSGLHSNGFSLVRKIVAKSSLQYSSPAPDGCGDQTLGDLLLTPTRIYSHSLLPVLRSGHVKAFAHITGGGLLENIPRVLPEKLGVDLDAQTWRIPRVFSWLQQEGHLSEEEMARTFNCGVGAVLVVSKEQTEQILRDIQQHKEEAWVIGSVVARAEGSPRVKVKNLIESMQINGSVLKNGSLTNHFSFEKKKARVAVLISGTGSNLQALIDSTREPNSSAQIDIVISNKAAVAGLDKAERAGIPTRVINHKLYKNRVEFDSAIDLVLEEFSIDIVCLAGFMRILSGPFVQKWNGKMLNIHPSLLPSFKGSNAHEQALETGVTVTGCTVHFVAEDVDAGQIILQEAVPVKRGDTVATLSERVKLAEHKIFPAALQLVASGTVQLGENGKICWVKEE

KB [8] = experiment: Antiproliferative activity against human KB cells expressing human RFC/FR-alpha/PCFT assessed as reduction in cell viability up to 1000 nM measured after 96 hrs in presence of thymidine by Cell-Titer Blue assay; assay type: functional, cell-based
KB [9] = experiment: Antiproliferative activity against human KB cells expressing human RFC/FR-alpha/PCFT assessed as reduction in cell viability up to 1000 nM measured after 96 hrs in presence of adenosine by Cell-Titer Blue assay; assay type: functional, cell-based
[10] = target: Folate receptor alpha (Homo sapiens) (UniProt P15328); experiment: Displacement of [3H]folic acid from human FR-alpha receptor expressed in Chinese hamster RT16 cells measured after 15 mins; assay type: cell-based
Folate receptor alpha (Homo sapiens), sequence (P15328 25-234 limits assumed): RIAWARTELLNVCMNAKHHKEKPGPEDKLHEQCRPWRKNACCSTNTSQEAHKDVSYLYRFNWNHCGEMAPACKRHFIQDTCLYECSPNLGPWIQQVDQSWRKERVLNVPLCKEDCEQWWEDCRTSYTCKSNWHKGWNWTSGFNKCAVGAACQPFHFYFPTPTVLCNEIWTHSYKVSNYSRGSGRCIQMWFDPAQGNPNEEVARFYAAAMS
Outline: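 RT16 (FRα) or D4 (FRβ) CHO cells, ~5 x 10^6 per dish, stripped of bound folate with pH 3.5 acetate buffer. Then incubated in HEPES-buffered saline pH 7.4 with 50 nM [3H]folic acid ± unlabeled ligand 1-1000 nM. Bound label normalized to protein. […] Mean ± SE, 3 experiments.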

[11] = target: T2, Proton-coupled folate transporter (Homo sapiens) (UniProt Q96NT5); experiment: Inhibition of [3H]MTX uptake at human PCFT expressed in Chinese hamster R2/PCFT4 cells at 1 uM at pH 5.5 by scintillation counting method relative to control; assay type: cell-based
T2 sequence (whole entry): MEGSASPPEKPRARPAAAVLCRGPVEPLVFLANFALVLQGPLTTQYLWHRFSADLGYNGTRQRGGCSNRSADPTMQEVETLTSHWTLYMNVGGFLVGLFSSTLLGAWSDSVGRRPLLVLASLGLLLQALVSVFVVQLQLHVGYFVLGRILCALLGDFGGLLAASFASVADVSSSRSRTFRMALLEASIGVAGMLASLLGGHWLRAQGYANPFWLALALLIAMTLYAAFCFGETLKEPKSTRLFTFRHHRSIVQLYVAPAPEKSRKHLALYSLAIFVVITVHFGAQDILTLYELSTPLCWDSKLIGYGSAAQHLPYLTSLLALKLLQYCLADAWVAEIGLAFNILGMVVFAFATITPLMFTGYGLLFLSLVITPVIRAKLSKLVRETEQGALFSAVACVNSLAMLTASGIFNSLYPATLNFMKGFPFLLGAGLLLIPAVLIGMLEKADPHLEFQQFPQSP
Outline: (§2)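 Buffers: MES-buffered saline pH 5.5 or HEPES-buffered saline pH 6.8, with 1 or 10 µM inhibitor. Quenched with ice-cold DPBS, counted by scintillation, normalized to protein and untreated controls. Mean ± SE, 3 experiments.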

IGROV-1 [12] = experiment: Antitumor activity against human IGROV1 cells xenografted in folate-deficient diet ICR SCID mouse assessed as tumor growth delay time at […], iv administered every 4 days for 4 times starting on day 3 measured twice per week
Mus musculus [13] = experiment: Toxicity in folate-deficient diet fed ICR SCID mouse assessed as body weight loss at […], iv administered every 4 days for 4 times starting on day 3 measured twice per week; conditions: in vivo
[14] = target: T2, Proton-coupled folate transporter (Homo sapiens); conditions: 1 uM
[15] = target: T2, Proton-coupled folate transporter (Homo sapiens); experiment: Inhibition of [3H]MTX uptake at human PCFT expressed in Chinese hamster R2/PCFT4 cells at 10 uM at pH 6.8 by scintillation counting method relative to control; assay type: cell-based; outline: as §2
Mus musculus [16] = experiment: Toxicity in folate-deficient diet fed ICR SCID mouse assessed as body weight loss at 150 mg/kg, iv administered every 2 days for 8 times starting on day 3 measured twice per week; assay type: organism-based; conditions: in vivo, 48 h
Outline: (§3)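 Female SCID mice, 10 weeks, ~20 g. Fed folate-deficient or folate-replete diet from 14 days before bilateral s.c. IGROV1 tumor fragments (30-60 mg, trocar). […] Weighed daily, tumors measured twice weekly. Growth delay = T-C days to 1000 mg, median.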

IGROV-1 [17] = experiment: Antiproliferative activity against human IGROV1 cells expressing human FR-alpha/PCFT assessed as reduction in cell viability measured after 96 hrs by Cell-Titer Blue assay; assay type: functional, cell-based; conditions: IGROV-1, 96 h
IGROV-1 [18] = experiment: Antitumor activity against human IGROV1 cells xenografted in high folate diet fed ICR SCID mouse assessed as tumor growth inhibition at 150 mg/kg, iv administered every 2 days for 8 times starting on day 3 measured twice per week; assay type: functional, organism-based; outline: as §3
IGROV-1 [19] = experiment: Antitumor activity against human IGROV1 cells xenografted in folate-deficient diet fed ICR SCID mouse assessed as tumor growth inhibition at 150 mg/kg, iv administered every 2 days for 8 times starting on day 3 measured twice per week up to 49 days; assay type: functional, organism-based; outline: as §3
IGROV-1 [20] = experiment: Antitumor activity against human IGROV1 cells xenografted in folate-deficient diet fed ICR SCID mouse assessed as tumor growth delay time at 150 mg/kg, iv administered every 2 days for 8 times starting on day 3 measured twice per week; assay type: functional; outline: as §3
[21] = target: T3, Proton-coupled folate transporter (Homo sapiens, UniProt Q96NT5); experiment: Inhibition of [3H]MTX uptake at human PCFT expressed in Chinese hamster R2/PCFT4 cells at pH 5.5 measured after 2 mins by Dixon plot analysis; assay type: cell-based
T3 sequence (Q96NT5 whole entry): T2 sequence (whole entry)

[22] = target: T2, Proton-coupled folate transporter (Homo sapiens); experiment: Inhibition of [3H]MTX uptake at human PCFT expressed in Chinese hamster R2/PCFT4 cells at 10 uM at pH 5.5 by scintillation counting method relative to control; assay type: cell-based; outline: as §2
IGROV-1 [23] = experiment: Antiproliferative activity against human IGROV1 cells expressing human FR-alpha/PCFT assessed as reduction in cell viability measured after 96 hrs in presence of folic acid by Cell-Titer Blue assay; assay type: functional, cell-based; conditions: IGROV-1, 96 h
Outline: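 IGROV1 growth inhibition in folate-free RPMI 1640 with 10% dialyzed FBS, 2 nM leucovorin and 2 mM L-glutamine, with 200 nM folic acid added to block FR-mediated uptake. Drug present continuously up to 1000 nM for up to 96 h. Readout by CellTiter-Blue fluorescence.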

[24] = target: T2, Proton-coupled folate transporter (Homo sapiens); experiment: Inhibition of [3H]MTX uptake at human PCFT expressed in Chinese hamster R2/PCFT4 cells at 1 to 10 uM at pH 5.5 to 6.8 by scintillation counting method; assay type: cell-based; outline: as §2

Nc1nc2[nH]c(CCC#Cc3cccc(C(=O)N[C@@H](CCC(=O)O)C(=O)O)n3)cc2c(=O)[nH]1
IC50 [1]: > 1 µM | IC50 (KB [2]): > 1 µM | IC50 (KB [3]): > 1 µM | IC50 [4]: > 1 µM

Nc1nc2[nH]c(CCCCc3ccc(C(=O)N[C@@H](CCC(=O)O)C(=O)O)cn3)cc2c(=O)[nH]1
Activity (KB [5]): inactive | inhibition [6]: Active | IC50 [1]: > 1 µM | IC50 [7]: 0.0048 µM | Activity (KB [8]): Active | IC50 (KB [2]): 0.0174 µM | Activity (KB [9]): inactive | inhibition [10]: Active | IC50 (KB [3]): > 1 µM | IC50 [4]: > 1 µM

Nc1nc2[nH]c(CCC#Cc3ccc(C(=O)N[C@@H](CCC(=O)O)C(=O)O)nc3)cc2c(=O)[nH]1
IC50 [1]: > 1 µM | IC50 (KB [2]): > 1 µM | IC50 (KB [3]): > 1 µM | IC50 [4]: > 1 µM

Nc1nc2[nH]cc(CCc3ccc(C(=O)N[C@@H](CCC(=O)O)C(=O)O)cc3)c2c(=O)[nH]1 [PEMETREXED]
inhibition [11]: 85% | Time (IGROV-1 [12]): 0 days | Activity (Mus musculus [13]): 14% | inhibition [14]: 40% | IC50 [4]: 0.849 µM | inhibition [15]: 75%

C#CCC(Cc1cnc2nc(N)nc(N)c2n1)c1ccc(C(=O)N[C@@H](CCC(=O)O)C(=O)O)cc1 (mixture of isomers) [PRALATREXATE]
IC50 [1]: > 1 µM | IC50 [4]: 0.819 µM

Nc1nc2[nH]c(CCCCc3cccc(C(=O)N[C@@H](CCC(=O)O)C(=O)O)n3)cc2c(=O)[nH]1
Activity (KB [5]): inactive | inhibition [6]: inactive | IC50 [1]: > 1 µM | Activity (KB [8]): Active | IC50 (KB [2]): 0.667 µM | Activity (KB [9]): inactive | inhibition [10]: inactive | IC50 (KB [3]): > 1 µM | IC50 [4]: > 1 µM

Nc1nc2[nH]c(CCCCc3ccc(C(=O)N[C@@H](CCC(=O)O)C(=O)O)nc3)cc2c(=O)[nH]1
Activity (KB [5]): inactive | IC50 [1]: > 1 µM | Activity (KB [8]): Active | IC50 (KB [2]): 0.00037 µM | Activity (KB [9]): inactive | inhibition [11]: 70% | Activity (Mus musculus [16]): 5% | IC50 (IGROV-1 [17]): 0.00068 µM | TGI (IGROV-1 [18]): inactive | TGI (IGROV-1 [19]): Active | Time (IGROV-1 [20]): 45 days | inhibition [14]: 10% | Ki [21]: 0.332 µM | inhibition [22]: > 90% | IC50 (KB [3]): 0.368 µM | IC50 [4]: > 1 µM | inhibition [15]: 40% | IC50 (IGROV-1 [23]): 0.846 µM

CN(Cc1cnc2nc(N)nc(N)c2n1)c1ccc(C(=O)N[C@@H](CCCNC(=O)c2ccccc2C(=O)O)C(=O)O)cc1
inhibition [24]: inactive

CN(Cc1cnc2nc(N)nc(N)c2n1)c1ccc(C(=O)N[C@@H](CCC(=O)O)C(=O)O)cc1 [METHOTREXATE]
IC50 [1]: > 1 µM

Nc1nc2[nH]c(CCC#Cc3ccc(C(=O)N[C@@H](CCC(=O)O)C(=O)O)cn3)cc2c(=O)[nH]1
IC50 [1]: > 1 µM | IC50 (KB [2]): > 1 µM | IC50 (KB [3]): > 1 µM | IC50 [4]: > 1 µM

Nc1nc2[nH]c(CCCCc3ccc(C(=O)N[C@@H](CCC(=O)O)C(=O)O)cc3)cc2c(=O)[nH]1
IC50 [1]: > 1 µM | inhibition [11]: 50% | inhibition [10]: Active | inhibition [14]: 0% | inhibition [22]: > 90% | IC50 (KB [3]): > 1 µM | IC50 [4]: > 1 µM | inhibition [15]: 35% | IC50 (IGROV-1 [23]): > 1 µM
